Source: ChEMBL document CHEMBL1142636 (2000)
Calls of active or inactive are those of the source.

Tests used:
Format in all cases: functional
SNB-75 = experiment: Growth inhibition of human SNB75 cells
Procedure, shortened: (§1)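 Tested at the NCI in its human disease-oriented in vitro screen of 60 tumour cell lines, following the Monks et al. methods. Activity is expressed as GI50, given as log molar values.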

UO-31 = experiment: Growth inhibition of human UO31 cells; procedure, shortened: as §1
U-251 = experiment: Growth inhibition of human U251 cells; procedure, shortened: as §1
SR = experiment: Growth inhibition of human SR cells; procedure, shortened: as §1
HCT-15 = experiment: Growth inhibition of human HCT15 cells
Malme-3M = experiment: Growth inhibition of human MALME-3M cells
TK-10 = experiment: Growth inhibition of human TK10 cells; procedure, shortened: as §1
OVACR4 = experiment: Growth inhibition of human OVACR4 cells
MOLT-4 = experiment: Growth inhibition of human MOLT4 cells
NCI-H460 = experiment: Growth inhibition of human NCI-H460 cells
HCC 2998 = experiment: Growth inhibition of human HCC2998 cells
EKVX = experiment: Growth inhibition of human EKVX cells
SK-MEL-2 = experiment: Growth inhibition of human SK-MEL-2 cells; procedure, shortened: as §1
NCI-H226 = experiment: Growth inhibition of human NCI-H226 cells
HL-60(TB) = experiment: Growth inhibition of human HL60(TB) cells
UACC-62 = experiment: Growth inhibition of human UACC62 cells; procedure, shortened: as §1
MDA-MB-231 = experiment: Growth inhibition of human MDA-MB-231 cells
NCI/ADR-RES = experiment: Growth inhibition of human MCF7/ADR-RES cells
COLO 205 = experiment: Growth inhibition of human COLO205 cells
SK-MEL-28 = experiment: Growth inhibition of human SK-MEL-28 cells; procedure, shortened: as §1
OVACR5 = experiment: Growth inhibition of human OVACR5 cells
BT-549 = experiment: Growth inhibition of human BT549 cells
K562 = experiment: Growth inhibition of human K562 cells
SF-539 = experiment: Growth inhibition of human SF539 cells; procedure, shortened: as §1
OVACR8 = experiment: Growth inhibition of human OVACR8 cells
HOP-92 = experiment: Growth inhibition of human HOP92 cells
A498 = experiment: Growth inhibition of human A498 cells
DU-145 = experiment: Growth inhibition of human DU145 cells
SW-620 = experiment: Growth inhibition of human SW620 cells; procedure, shortened: as §1
A549 = experiment: Growth inhibition of human A549 cells
LXFL 529 = experiment: Growth inhibition of human LXFL529 cells
DMS144 = experiment: Growth inhibition of human DMS144 cells
HT-29 = experiment: Growth inhibition of human HT29 cells
XF498 = experiment: Growth inhibition of human XF498 cells; procedure, shortened: as §1
CCRF-CEM = experiment: Growth inhibition of human CCRF-CEM cells
IGROV-1 = experiment: Growth inhibition of human IGROV1 cells
HOP-62 = experiment: Growth inhibition of human HOP62 cells
MDA-MB-435 = experiment: Growth inhibition of human MDA-MB-435 cells
KM-20L2 = experiment: Growth inhibition of human KM20L2 cells
RPMI8266 = experiment: Growth inhibition of human RPMI8266 cells
PC-3 = experiment: Growth inhibition of human PC3 cells
LOX IMVI = experiment: Growth inhibition of human LOX IMVI cells
SN12C = experiment: Growth inhibition of human SN12C cells; procedure, shortened: as §1
NCI-H23 = experiment: Growth inhibition of human NCI-H23 cells
DMS-273 = experiment: Growth inhibition of human DMS273 cells
CAKI-1 = experiment: Growth inhibition of human CAKI1 cells
SK-OV-3 = experiment: Growth inhibition of human SK-OV-3 cells; procedure, shortened: as §1
M19-MEL = experiment: Growth inhibition of human M19-MEL cells
T47D = experiment: Growth inhibition of human T47D cells; procedure, shortened: as §1
ACHN = experiment: Growth inhibition of human ACHN cells
MCF7 = experiment: Growth inhibition of human MCF7 cells
DLD-1 = experiment: Growth inhibition of human DLD1 cells
SF-268 = experiment: Growth inhibition of human SF268 cells; procedure, shortened: as §1
M14 = experiment: Growth inhibition of human M14 cells
SF-295 = experiment: Growth inhibition of human SF295 cells; procedure, shortened: as §1
Hs-578T = experiment: Growth inhibition of human HS578T cells
SK-MEL-5 = experiment: Growth inhibition of human SK-MEL-5 cells; procedure, shortened: as §1
HCT-116 = experiment: Growth inhibition of human HCT116 cells
OVACR3 = experiment: Growth inhibition of human […] cells
SNB-19 = experiment: Growth inhibition of human SNB19 cells; procedure, shortened: as §1
HOP-18 = experiment: Growth inhibition of human HOP18 cells
RXF 393 = experiment: Growth inhibition of human […] cells
786-0 = experiment: Growth inhibition of human 786-0 cells
KM12 = experiment: Growth inhibition of human KM12 cells
NCI-H522 = experiment: Growth inhibition of human NCI-H522 cells
MDA-N = experiment: Growth inhibition of human MDA-N cells
NCI-H322M = experiment: Growth inhibition of human NCI-H322M cells
UACC-257 = experiment: Growth inhibition of human UACC257 cells; procedure, shortened: as §1

Measured: Activity

COc1ccc2c([nH]c3c(O)c(-c4c(C)cc5c([nH]c6c(CC=C(C)C)c(OC)ccc65)c4O)c(C)cc32)c1CC=C(C)C
inactive: SNB-75 | UO-31 | U-251 | SR | HCT-15 | Malme-3M | TK-10 | OVACR4 | MOLT-4 | NCI-H460 | HCC 2998 | EKVX | SK-MEL-2 | NCI-H226 | HL-60(TB) | UACC-62 | MDA-MB-231 | NCI/ADR-RES | COLO 205 | SK-MEL-28 | OVACR5 | BT-549 | K562 | SF-539 | OVACR8 | HOP-92 | A498 | DU-145 | SW-620 | A549 | LXFL 529 | DMS144 | HT-29 | XF498 | CCRF-CEM | IGROV-1 | HOP-62 | MDA-MB-435 | KM-20L2 | RPMI8266 | PC-3 | LOX IMVI | SN12C | NCI-H23 | DMS-273 | CAKI-1 | SK-OV-3 | M19-MEL | T47D | ACHN | MCF7 | DLD-1 | SF-268 | M14 | SF-295 | Hs-578T | SK-MEL-5 | HCT-116 | OVACR3 | SNB-19 | HOP-18 | RXF 393 | 786-0 | KM12 | NCI-H522 | MDA-N | NCI-H322M | UACC-257
